According to ChEMBL document CHEMBL1153056, “Identification of MK-1925: a selective, orally active and brain-penetrable opioid receptor-like 1 (ORL1) antagonist” (Bioorg Med Chem Lett, 2009):
Values belong to the compound of their own block, whether it stands above or below them.

Columns and labels:
[1] = Distribution coefficient, log D at pH 7.4 by shake-flask method; assay type: physicochemical; details: octanol/water
Nociceptin receptor [2] = biological target: T1, Nociceptin receptor (Homo sapiens, UniProt P41146); assay: Displacement of [125I]Tyr14-NC/OFQ from ORL1 receptor
T1 sequence (P41146 whole entry): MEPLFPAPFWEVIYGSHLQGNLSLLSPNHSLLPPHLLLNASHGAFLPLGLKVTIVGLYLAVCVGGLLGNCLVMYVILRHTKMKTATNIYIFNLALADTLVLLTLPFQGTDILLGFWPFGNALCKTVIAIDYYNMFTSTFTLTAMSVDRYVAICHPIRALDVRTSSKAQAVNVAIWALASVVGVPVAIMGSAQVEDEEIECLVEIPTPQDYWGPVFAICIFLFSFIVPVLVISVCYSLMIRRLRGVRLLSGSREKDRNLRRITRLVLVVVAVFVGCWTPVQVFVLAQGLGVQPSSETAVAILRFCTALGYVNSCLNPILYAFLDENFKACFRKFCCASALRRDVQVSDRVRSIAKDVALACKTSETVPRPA

[3] = Metabolic stability in cryopreserved human hepatocytes after 30 mins; assay type: ADME, cell-based, Hepatocyte; details: read-out: Stability
Nociceptin receptor [4] = biological target: T1, Nociceptin receptor; assay: Antagonist activity at ORL1 receptor by [35S]GTPgammaS binding assay; assay type: functional
Mus musculus [5] = assay: Reversal of ORL1 agonist-induced locomotor activity in mouse at 30 mg/kg, po after 60 mins; assay type: functional
Outline: (§1)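 Mice dosed orally; ORL1 agonist then given to reduce locomotor activity, with activity monitored for 60 min. Result expressed as % reversal of the agonist-induced reduction in locomotor activity.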

Mus musculus [6] = assay: Reversal of ORL1 agonist-induced locomotor activity in mouse at 10 mg/kg, po after 60 mins; assay type: functional; outline: as §1
[7] = Half life in dog at 3 mg/kg, po; assay type: ADME, organism-based, Canis lupus familiaris; set-up: dose 3 mg/kg, route oral; details: in vivo
Outline: (§2)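 PK run with a 3 mg/kg oral dose and a 1 mg/kg IV dose; values are the mean of n = 3 animals.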

[8] = Half life in rat at 3 mg/kg, po; assay type: ADME, organism-based; set-up: dose 3 mg/kg, route oral; details: in vivo; outline: as §2
[9] = biological target: Delta-type opioid receptor (Homo sapiens, UniProt P41143); assay: Displacement of [3H]naltrindole from human cloned delta opioid receptor expressed in CHO cells; assay type: cell-based
Sequence of Delta-type opioid receptor (P41143 whole entry): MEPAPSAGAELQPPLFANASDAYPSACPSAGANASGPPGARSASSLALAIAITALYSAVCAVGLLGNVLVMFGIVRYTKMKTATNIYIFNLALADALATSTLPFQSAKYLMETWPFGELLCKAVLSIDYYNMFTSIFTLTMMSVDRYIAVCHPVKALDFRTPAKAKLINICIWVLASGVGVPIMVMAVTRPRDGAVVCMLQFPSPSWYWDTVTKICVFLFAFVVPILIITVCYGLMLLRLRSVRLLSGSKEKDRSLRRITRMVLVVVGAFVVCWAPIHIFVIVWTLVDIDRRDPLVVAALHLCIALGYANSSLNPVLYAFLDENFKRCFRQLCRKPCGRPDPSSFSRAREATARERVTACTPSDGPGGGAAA

Mus musculus [10] = assay: Plasma concentration in mouse at 30 mg/kg, po; assay type: ADME, organism-based; set-up: dose 30 mg/kg, route oral; details: in vivo
Outline: (§3)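 Mice dosed orally at 3, 10 or 30 mg/kg. Plasma and brain were sampled 60 min after dosing. Brain level is given as nmol/g brain, and the brain/plasma ratio was derived.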

[11] = biological target: Voltage-gated inwardly rectifying potassium channel KCNH2 (Homo sapiens, UniProt Q12809); assay: Displacement of [35S]MK499 from human ERG expressed in HEK293 cells overexpressing Ikr channel protein; assay type: cell-based
Sequence of Voltage-gated inwardly rectifying potassium channel KCNH2 (Q12809 whole entry): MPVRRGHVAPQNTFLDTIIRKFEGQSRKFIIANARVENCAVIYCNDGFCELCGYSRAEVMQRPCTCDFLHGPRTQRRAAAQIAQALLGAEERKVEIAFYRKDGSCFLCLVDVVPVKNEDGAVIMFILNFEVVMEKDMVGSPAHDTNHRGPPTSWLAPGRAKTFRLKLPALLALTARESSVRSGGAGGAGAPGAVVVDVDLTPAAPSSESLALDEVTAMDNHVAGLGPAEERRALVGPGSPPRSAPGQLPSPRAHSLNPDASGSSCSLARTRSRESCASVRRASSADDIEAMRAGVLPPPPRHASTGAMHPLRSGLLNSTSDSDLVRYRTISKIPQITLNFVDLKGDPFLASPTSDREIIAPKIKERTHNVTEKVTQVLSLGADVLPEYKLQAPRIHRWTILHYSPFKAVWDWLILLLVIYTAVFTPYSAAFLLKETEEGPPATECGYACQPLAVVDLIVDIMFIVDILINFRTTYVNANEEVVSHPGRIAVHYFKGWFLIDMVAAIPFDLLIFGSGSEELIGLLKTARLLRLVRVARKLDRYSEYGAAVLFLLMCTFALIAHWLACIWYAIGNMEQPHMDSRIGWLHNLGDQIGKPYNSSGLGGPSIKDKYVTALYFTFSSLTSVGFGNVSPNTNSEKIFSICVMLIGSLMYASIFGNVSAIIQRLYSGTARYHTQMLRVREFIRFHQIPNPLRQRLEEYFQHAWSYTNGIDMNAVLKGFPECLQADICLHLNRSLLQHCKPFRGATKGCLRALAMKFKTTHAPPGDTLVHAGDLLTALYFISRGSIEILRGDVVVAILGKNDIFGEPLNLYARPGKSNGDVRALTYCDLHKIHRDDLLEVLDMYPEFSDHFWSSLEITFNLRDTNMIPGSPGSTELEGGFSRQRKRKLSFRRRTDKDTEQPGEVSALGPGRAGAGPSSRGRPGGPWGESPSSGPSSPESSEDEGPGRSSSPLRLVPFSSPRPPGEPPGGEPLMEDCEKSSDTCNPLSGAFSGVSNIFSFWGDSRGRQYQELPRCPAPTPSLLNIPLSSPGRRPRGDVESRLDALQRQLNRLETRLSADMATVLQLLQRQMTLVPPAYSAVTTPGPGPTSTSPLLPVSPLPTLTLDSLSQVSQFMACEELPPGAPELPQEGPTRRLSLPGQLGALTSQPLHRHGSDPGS
Outline: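 Membranes from HEK 293 cells stably transfected with the hERG gene and expressing the I_Kr channel protein; [³⁵S]-radiolabeled MK499 displaced.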

Brain [12] = assay: Drug level in mouse brain assessed per gram of tissue at 30 mg/kg, po after 60 mins; assay type: ADME, organism-based; set-up: dose 30 mg/kg, route oral; details: in vivo, 1 h; outline: as §3
[13] = Plasma clearance in rat at 1 mg/kg, iv; assay type: ADME, organism-based; set-up: dose 1 mg/kg, route intravenous; outline: as §2
[14] = Volume of distribution at steady state in rat at 1 mg/kg, iv; assay type: ADME, organism-based; set-up: dose 1 mg/kg, route intravenous; details: in vivo, read-out: Vdss; outline: as §2
[15] = Cmax in dog at 3 mg/kg, po; assay type: ADME, organism-based, Canis lupus familiaris; set-up: dose 3 mg/kg, route oral; details: in vivo; outline: as §2
Brain [16] = assay: Drug level in mouse brain assessed per gram of tissue at 3 mg/kg, po after 60 mins; assay type: ADME, organism-based; set-up: dose 3 mg/kg, route oral; details: in vivo, 1 h; outline: as §3
Brain [17] = assay: Drug level in mouse brain assessed per gram of tissue at 10 mg/kg, po after 60 mins; assay type: ADME, organism-based; set-up: dose 10 mg/kg, route oral; details: in vivo, 1 h; outline: as §3
Mus musculus [18] = assay: Plasma concentration in mouse at 10 mg/kg, po; assay type: ADME, organism-based; set-up: dose 10 mg/kg, route oral; details: in vivo; outline: as §3
[19] = Oral bioavailability in rat at 3 mg/kg; assay type: ADME, organism-based; details: in vivo; outline: as §2
[20] = AUC (0 to infinity) in dog at 3 mg/kg, po; assay type: ADME, organism-based, Canis lupus familiaris; set-up: dose 3 mg/kg, route oral, time infinity; details: plasma; outline: as §2
[21] = Inhibition of choline transporter at 10 uM
Mu-type opioid receptor = Mu-type opioid receptor (Homo sapiens, UniProt P35372); assay: Displacement of [3H]diprenorphin from human cloned mu opioid receptor expressed in CHO cells; assay type: cell-based
Sequence of Mu-type opioid receptor (P35372 whole entry): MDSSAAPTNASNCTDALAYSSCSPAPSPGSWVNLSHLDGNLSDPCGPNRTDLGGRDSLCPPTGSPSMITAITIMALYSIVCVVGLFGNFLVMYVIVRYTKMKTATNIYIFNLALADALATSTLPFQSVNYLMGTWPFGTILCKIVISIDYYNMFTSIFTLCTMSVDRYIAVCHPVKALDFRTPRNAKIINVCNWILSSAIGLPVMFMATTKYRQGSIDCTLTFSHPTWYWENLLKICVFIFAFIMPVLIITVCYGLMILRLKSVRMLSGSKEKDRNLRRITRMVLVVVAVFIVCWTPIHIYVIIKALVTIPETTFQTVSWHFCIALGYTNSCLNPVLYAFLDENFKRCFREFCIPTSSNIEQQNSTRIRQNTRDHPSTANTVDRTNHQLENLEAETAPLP

[22] = Ratio of drug level in brain to plasma in mouse at 10 mg/kg, po after 60 mins; assay type: ADME, organism-based; set-up: dose 10 mg/kg, route oral
Outline: (§4)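 Mice received single oral doses (3, 10 or 30 mg/kg). Plasma and brain levels were taken 60 min after dosing. Brain levels were expressed as nmol/g brain, and the b/p ratio was brain level over plasma level.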

[23] = biological target: Kappa-type opioid receptor (Homo sapiens, UniProt P41145); assay: Displacement of [3H]U69593 from human cloned kappa opioid receptor expressed in CHO cells; assay type: cell-based
Sequence of Kappa-type opioid receptor (P41145 whole entry): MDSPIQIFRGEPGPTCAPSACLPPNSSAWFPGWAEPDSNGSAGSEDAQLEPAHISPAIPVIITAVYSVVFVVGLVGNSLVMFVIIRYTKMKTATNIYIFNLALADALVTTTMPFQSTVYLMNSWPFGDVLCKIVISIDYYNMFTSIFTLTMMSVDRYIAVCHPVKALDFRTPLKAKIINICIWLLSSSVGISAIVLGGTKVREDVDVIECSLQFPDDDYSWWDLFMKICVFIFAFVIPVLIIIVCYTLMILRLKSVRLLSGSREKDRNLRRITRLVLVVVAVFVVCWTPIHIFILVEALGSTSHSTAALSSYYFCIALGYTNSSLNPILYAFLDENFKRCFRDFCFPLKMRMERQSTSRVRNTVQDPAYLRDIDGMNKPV

[24] = Cmax in rat at 3 mg/kg, po; assay type: ADME, organism-based; set-up: dose 3 mg/kg, route oral; details: in vivo; outline: as §2
[25] = Volume of distribution at steady state in dog at 1 mg/kg, iv; assay type: ADME, organism-based, Canis lupus familiaris; set-up: dose 1 mg/kg, route intravenous; details: in vivo, read-out: Vdss; outline: as §2
[26] = Inhibition of choline transporter
Mus musculus [27] = assay: Reversal of ORL1 agonist-induced locomotor activity in mouse at 3 mg/kg, po after 60 mins; assay type: functional; outline: as §1
[28] = Plasma clearance in dog at 1 mg/kg, iv; assay type: ADME, organism-based, Canis lupus familiaris; set-up: dose 1 mg/kg, route intravenous; outline: as §2
[29] = Ratio of drug level in brain to plasma in mouse at 3 mg/kg, po after 60 mins; assay type: ADME, organism-based; set-up: dose 3 mg/kg, route oral; outline: as §4
[30] = AUC (0 to infinity) in rat at 3 mg/kg, po; assay type: ADME, organism-based; set-up: time infinity, dose 3 mg/kg, route oral; details: plasma; outline: as §2
Mus musculus [31] = assay: Plasma concentration in mouse at 3 mg/kg, po; assay type: ADME, organism-based; set-up: dose 3 mg/kg, route oral; details: in vivo; outline: as §3
[32] = Oral bioavailability in dog at 3 mg/kg; assay type: ADME, organism-based, Canis lupus familiaris; details: in vivo; outline: as §2
Mus musculus [33] = assay: Reversal of ORL1 agonist-induced locomotor activity in po dosed mouse after 60 mins; assay type: functional, organism-based
Outline: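 Mice received oral doses of 3, 10 or 30 mg/kg against the locomotor-activity reduction produced by an ORL1 agonist, measured over 60 min. Results are expressed as % reversal of the agonist response.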

[34] = Cmax in anesthetized dog at 10 mg/kg; assay type: ADME, organism-based, Canis lupus familiaris; set-up: dose 10 mg/kg; details: in vivo
[35] = Ratio of drug level in brain to plasma in mouse at 30 mg/kg, po after 60 mins; assay type: ADME, organism-based; set-up: dose 30 mg/kg, route oral; outline: as §4
Canis familiaris = assay: Toxicity in anesthetized dog assessed as adverse effect up to 10 mg/kg; assay type: organism-based, Canis lupus familiaris; set-up: dose 10 mg/kg; details: in vivo

Structure (SMILES): Cc1c(CN[C@H]2CC[C@@H](F)C2)nn(CCS(C)(=O)=O)c1-c1cc(F)cc(F)c1
logD [1]: < 1
IC50 (Nociceptin receptor [2]): 33 nM

Structure (SMILES): Cc1c(CN[C@H]2CC[C@@H](F)C2)nn(CCC#N)c1-c1cc(F)cc(F)c1
Activity (Mus musculus [5]): 112%
Activity (Mus musculus [6]): 81%
half-life [7]: 2.8 h
half-life [8]: 0.7 h
remaining at 0.5 h [3]: 77%
IC50 [9]: > 10000 nM
concentration (Mus musculus [10]): 1630 nM
IC50 [11]: 9500 nM
logD [1]: 1.5
Drug uptake (Brain [12]): 3.02 nmol/g
clearance [13]: 83 mL/min/kg
Vd [14]: 5.2 L/kg
Cmax [15]: 2600 nM
Drug uptake (Brain [16]): 0.035 nmol/g
Drug uptake (Brain [17]): 0.516 nmol/g
concentration (Mus musculus [18]): 315 nM
bioavailability [19]: 21%
AUC(0-inf) [20]: 1.3 µM·h
inhibition [21]: 50%
IC50 (Mu-type opioid receptor): > 10000 nM
Kp at 1 h [22]: 1.62
IC50 [23]: 9800 nM
Cmax [24]: 400 nM
Vd [25]: 3.5 L/kg
IC50 [26]: 3700 nM
Activity (Mus musculus [27]): 17%
clearance [28]: 37 mL/min/kg
Kp at 1 h [29]: 3.42
AUC(0-inf) [30]: 0.3 µM·h
concentration (Mus musculus [31]): 16 nM
bioavailability [32]: 62%
Activity (Mus musculus [33]): Dose-dependent effect
Cmax [34]: 9700 nM
Kp at 1 h [35]: 1.84
Activity (Canis familiaris): Non-toxic

Structure (SMILES): Cc1c(CN[C@H]2CC[C@@H](F)C2)nn(C)c1-c1cc(F)cc(Cl)c1
IC50 (Nociceptin receptor [2]): 17 nM

Structure (SMILES): Cc1c(CN[C@H]2CC[C@@H](F)C2)nn(C)c1-c1cc(F)cc(C(F)(F)F)c1
IC50 (Nociceptin receptor [2]): 210 nM

Structure (SMILES): Cc1c(CN[C@H]2CC[C@@H](F)C2)nn(C)c1-c1cc(F)c(F)c(F)c1
IC50 (Nociceptin receptor [2]): 15 nM
IC50 (Nociceptin receptor [4]): 13 nM

Structure (SMILES): Cc1ncc(-c2c(C)c(CN[C@H]3CC[C@@H](F)C3)nn2-c2ncccc2Cl)cc1F
remaining at 0.5 h [3]: 39%
bioavailability [19]: 3.2%

Structure (SMILES): Cc1c(CN[C@H]2CC[C@@H](F)C2)nn(CCO)c1-c1cc(F)cc(F)c1
logD [1]: 1.3
IC50 (Nociceptin receptor [2]): 15 nM

Results, then the compound that gave them:

remaining at 0.5 h [3]: 56%
logD [1]: 1.9
IC50 (Nociceptin receptor [2]): 3.1 nM
IC50 (Nociceptin receptor [4]): 2.5 nM
Structure (SMILES): Cc1c(CN[C@H]2CC[C@@H](F)C2)nn(C)c1-c1cc(F)cc(F)c1

remaining at 0.5 h [3]: 21%
IC50 (Nociceptin receptor [2]): 9.9 nM
IC50 (Nociceptin receptor [4]): 7.8 nM
Structure (SMILES): Cc1ncc(-c2[nH]nc(CN[C@H]3CC[C@@H](F)C3)c2C)cc1F

remaining at 0.5 h [3]: 40%
IC50 (Nociceptin receptor [2]): 9.3 nM
IC50 (Nociceptin receptor [4]): 2.5 nM
Structure (SMILES): Cn1nc(CN[C@H]2CC[C@@H](F)C2)c(Cl)c1-c1cc(F)cc(F)c1

IC50 (Nociceptin receptor [2]): 2 nM
IC50 (Nociceptin receptor [4]): 0.61 nM
Structure (SMILES): CCn1nc(CN[C@H]2CC[C@@H](F)C2)c(C)c1-c1cnc(C)c(F)c1

remaining at 0.5 h [3]: 25%
IC50 (Nociceptin receptor [2]): 4.3 nM
IC50 (Nociceptin receptor [4]): 2.2 nM
Structure (SMILES): Cc1ncc(-c2c(C)c(CN[C@H]3CC[C@@H](F)C3)nn2C)cc1F

IC50 (Nociceptin receptor [2]): 6.4 nM
IC50 (Nociceptin receptor [4]): 6.5 nM
Structure (SMILES): Cc1c(CN[C@H]2CC[C@@H](F)C2)nn(C)c1-c1ccc(F)c(F)c1

logD [1]: 1.4
IC50 (Nociceptin receptor [2]): 12 nM
Structure (SMILES): CC(=O)Cn1nc(CN[C@H]2CC[C@@H](F)C2)c(C)c1-c1cc(F)cc(F)c1

remaining at 0.5 h [3]: 39%
IC50 (Nociceptin receptor [2]): 1.4 nM
IC50 (Nociceptin receptor [4]): 1 nM
Structure (SMILES): COCc1c(CN[C@H]2CC[C@@H](F)C2)nn(C)c1-c1cc(F)cc(F)c1
